Screening data as filed in PubChem.
Pyk2 oligo antag: antagonists of Pyk2 self-association, primary screen, Q293 cells, FERM NanoBiT luminescence, HTS | AID 1347419, 2020 | z-score (the deposit names both 25 µM and 10 µM) | Protein-tyrosine kinase 2-beta (Homo sapiens), Q14289 | active compounds read low | 99,000 compounds, 0.83% hits;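 active = Z-score of -3 or lower, scaled per plate to the spread of control and sample wells; inactive = z-score above -3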;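 note: negative z-score means lost luminescence so less FERM oligomerization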
Target sequence (Q14289 whole entry, looked up): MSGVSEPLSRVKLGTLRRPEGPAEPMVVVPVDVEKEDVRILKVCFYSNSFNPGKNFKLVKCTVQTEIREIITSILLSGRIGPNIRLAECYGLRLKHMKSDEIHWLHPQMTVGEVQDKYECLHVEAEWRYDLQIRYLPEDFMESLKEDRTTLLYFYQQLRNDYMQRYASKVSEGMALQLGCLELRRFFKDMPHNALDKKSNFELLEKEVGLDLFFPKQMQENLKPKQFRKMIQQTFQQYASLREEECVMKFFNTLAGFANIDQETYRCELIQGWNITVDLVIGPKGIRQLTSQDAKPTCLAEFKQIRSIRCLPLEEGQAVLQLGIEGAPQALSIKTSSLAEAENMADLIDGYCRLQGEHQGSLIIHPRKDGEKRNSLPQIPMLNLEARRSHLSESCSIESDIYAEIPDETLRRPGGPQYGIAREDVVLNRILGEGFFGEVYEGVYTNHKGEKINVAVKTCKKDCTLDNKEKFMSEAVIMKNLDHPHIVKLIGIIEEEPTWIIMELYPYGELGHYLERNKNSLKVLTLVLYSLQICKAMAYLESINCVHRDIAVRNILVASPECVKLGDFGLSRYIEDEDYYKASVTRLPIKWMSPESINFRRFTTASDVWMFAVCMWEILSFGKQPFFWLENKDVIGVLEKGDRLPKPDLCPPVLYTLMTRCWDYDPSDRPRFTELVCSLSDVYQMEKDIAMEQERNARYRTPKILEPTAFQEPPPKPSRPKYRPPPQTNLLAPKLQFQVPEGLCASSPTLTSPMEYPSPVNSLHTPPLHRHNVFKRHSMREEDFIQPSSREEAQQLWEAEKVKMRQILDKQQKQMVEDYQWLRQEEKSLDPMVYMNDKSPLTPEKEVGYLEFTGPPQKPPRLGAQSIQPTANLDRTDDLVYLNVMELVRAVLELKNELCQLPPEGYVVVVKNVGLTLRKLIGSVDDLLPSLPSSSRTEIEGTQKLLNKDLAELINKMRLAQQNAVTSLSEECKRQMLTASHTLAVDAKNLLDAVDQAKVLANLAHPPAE
cytoskel mod: modifiers of F-actin cytoskeleton organization, primary screen, imaging, HUVEC, phalloidin staining, high-content imaging; 91,000 compounds, 0.18% hits; HUVEC TNFa F-actin phalloidin imaging; AID 836, 2007; inhibition, % at 2 µM;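 active = inhibition above the batch mean plus 3 SD and confirmed as a hit by visual image inspection, cut at about 30% in these data, passing the limit was not always enough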
HUVEC prolif 384: inhibitors of HUVEC proliferation, primary screen, cell-based, 384-well; CellTiter-Glo luminescence, 72 h; active compounds read low; 86,000 compounds, 1.1% hits; viability, % at 10 µM (by protocol);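 active = viability at or below 30%; inactive = viability above 30%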
Lung fibro prol: antiproliferative effect on LL 47 fibroblasts – human, LL 47 cells, CellTiter-Glo luminescence, primary screen. LL 47 human lung fibroblast viability, ATP luminescence; active compounds read low. viability, % at 10 µM. 85,000 compounds, 1.1% hits;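 active = viability at or below 50% in the single dose screen; inactive = viability above 50%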;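 note: compound exposure lasted 72 h before the ATP readout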
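material = human LL 47 lung fibroblast cells | dosing = compounds added from tenfold dosing solution, 0.1% DMSO final | timing = overnight cell rest, 72 h compound treatment at 37 °C | measured by = CellTiter-Glo luminescence measuring cellular ATP | evaluation = % viability versus median cells-only luminescence | control set = cell-only wells, no compound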
H69AR inhibit: proliferation blockers of H69AR lung cancer cells, primary screen, cell-based, human, 86K library. H69AR lung tumor viability, ATP luminescence, 72 h; active compounds read low. viability, % at 10 µM. 85,000 compounds, 6% hits. AID 598, 2007;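 active = viability at or below 40%; inactive = viability above 40%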;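 note: multidrug resistant small cell line overexpressing MRP-1 efflux transporter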
Jurkat viability: cytotoxicity toward Jurkat T cells, primary screen, cytotoxicity control, cell-based, Jurkat E6.1, 60K MLSMR library; Jurkat E6.1 viability, ATP luminescence, 48 h; inhibition, % at 4 µM; 56,000 compounds, 1.2% hits; AID 463, 2006;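 active = inhibition above the mean inhibition of all tested compounds plus 3 SD, cut at about 28% in these data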
Hits are given with their value. Hits are enriched below; roughly 6% of the tested compounds scored in any of these assays.

Results for Cc1cccc(C)c1NC(=O)CSc1nnc([C@@H]2CCCN2C(=O)OC(C)(C)C)o1 ?
Pyk2 oligo antag: inactive; HUVEC prolif 384: inactive; Lung fibro prol: inactive; H69AR inhibit: inactive

Results for Cc1ccccc1NC(=S)NCCc1ccccn1 ?
Pyk2 oligo antag: inactive; cytoskel mod: inactive

How did CCCCn1c(=O)[nH]c(=O)c2c1nc(-c1ccsc1)n2Cc1ccccc1 do in these assays?
Pyk2 oligo antag: -3.09; cytoskel mod: inactive; HUVEC prolif 384: inactive; Lung fibro prol: inactive; H69AR inhibit: inactive

Results for COc1ccc(OC)c(C(=O)c2oc3ccccc3c2NC(C)=O)c1 ?
Pyk2 oligo antag: inactive; cytoskel mod: inactive; HUVEC prolif 384: inactive; H69AR inhibit: 22.0; Jurkat viability: inactive

How did CCOC(=O)C1=C(c2ccccc2)NC(SCC(=O)Nc2ccccc2C)=C(C#N)C1c1ccco1 (centres undefined) do in these assays?
Pyk2 oligo antag: -3.7; cytoskel mod: inactive; HUVEC prolif 384: inactive; Lung fibro prol: inactive; H69AR inhibit: inactive

What do the screens show for `CC(C)(C)c1ccc(-c2csc(NNC3=NCCCCC3)n2)cc1`?
Pyk2 oligo antag: inactive; cytoskel mod: inactive

What do the screens show for `CCCCCSc1nc2c(cnn2-c2ccccc2)c(=O)[nH]1`?
Pyk2 oligo antag: inactive; cytoskel mod: inactive; HUVEC prolif 384: inactive; Lung fibro prol: inactive; H69AR inhibit: 27; Jurkat viability: inactive

What do the screens show for `COc1ccc(CCN2C(=O)C3C4C=CC(C3C2=O)C2C(=O)N(CCc3ccc(OC)c(OC)c3)C(=O)C42)cc1OC` (centres undefined)?
Pyk2 oligo antag: inactive; cytoskel mod: inactive; HUVEC prolif 384: inactive; Lung fibro prol: inactive; H69AR inhibit: 39.6

Results for O=c1c2ccc([N+](=O)[O-])c3cccc(c32)c2nc3ccccc3n12 ?
cytoskel mod: inactive

Results for CCn1cc(C(=O)NCc2cccc(F)c2)c(=O)c2cc(F)c(N3CCN(C(=O)c4ccco4)CC3)cc21 ?
Pyk2 oligo antag: inactive; cytoskel mod: inactive; HUVEC prolif 384: inactive; Lung fibro prol: inactive; H69AR inhibit: 16

What do the screens show for `COc1ccc(Nc2ccc3nnc(-c4ccc(Br)cc4)n3n2)cc1`?
cytoskel mod: inactive

Results for Cc1ccnc(NC(=O)Nc2cccc(F)c2)c1 ?
Pyk2 oligo antag: inactive; cytoskel mod: inactive; HUVEC prolif 384: inactive; Lung fibro prol: inactive; H69AR inhibit: inactive; Jurkat viability: inactive

Results for Cc1ccc(NC(=O)c2nnn(CC(=O)Nc3ccccc3)c2N)cc1C ?
Pyk2 oligo antag: inactive; cytoskel mod: inactive; HUVEC prolif 384: inactive; Lung fibro prol: inactive; H69AR inhibit: 25; Jurkat viability: inactive

What do the screens show for `CS(=O)(=O)N(CC(=O)N1CCCCCC1)c1ccc(Br)cc1`?
Pyk2 oligo antag: inactive; cytoskel mod: inactive; HUVEC prolif 384: inactive; Lung fibro prol: inactive; H69AR inhibit: inactive; Jurkat viability: inactive

Results for O=S(=O)(Nc1nc2ccccc2nc1NCc1ccco1)c1ccc(Cl)cc1 ?
Pyk2 oligo antag: inactive; cytoskel mod: inactive; HUVEC prolif 384: inactive; Lung fibro prol: inactive; H69AR inhibit: inactive; Jurkat viability: inactive

What do the screens show for `O=C(CSc1ncc(-c2ccc(F)cc2)[nH]1)N1CCCCC1`?
Pyk2 oligo antag: inactive; cytoskel mod: inactive; HUVEC prolif 384: inactive; H69AR inhibit: 29; Jurkat viability: inactive

Results for CN1/C(=C/C(=O)c2nc(S(C)(=O)=O)ncc2Cl)C(C)(C)c2ccccc21 ?
Pyk2 oligo antag: -3.78; cytoskel mod: inactive; HUVEC prolif 384: inactive; Lung fibro prol: 18.5; H69AR inhibit: 0.6; Jurkat viability: 101.6

What do the screens show for `Cn1c(C(=O)NCCc2c[nH]c3ccccc23)cc2sccc21`?
cytoskel mod: inactive; HUVEC prolif 384: inactive; Lung fibro prol: inactive; H69AR inhibit: inactive; Jurkat viability: 61.5

Results for COc1ccc(N=c2ssnc2Cl)cc1 ?
Pyk2 oligo antag: inactive; cytoskel mod: inactive; HUVEC prolif 384: inactive; Lung fibro prol: inactive; H69AR inhibit: 1.3

How did CCN(CC)S(=O)(=O)c1ccc2oc(C(=O)O)c(C)c2c1 do in these assays?
Pyk2 oligo antag: inactive; cytoskel mod: inactive; HUVEC prolif 384: inactive; Lung fibro prol: inactive; H69AR inhibit: inactive; Jurkat viability: inactive

How did CC(=O)OCc1c(C(F)(F)F)nn(C)c1SCc1ccc(Cl)cc1 do in these assays?
Pyk2 oligo antag: inactive; cytoskel mod: inactive; HUVEC prolif 384: inactive; Lung fibro prol: inactive; H69AR inhibit: inactive

What do the screens show for `COc1ccc(C2C3=C(CCCC3=O)Nc3nc4ccccc4n32)cc1OC` (centres undefined)?
cytoskel mod: inactive; HUVEC prolif 384: inactive; Lung fibro prol: inactive; H69AR inhibit: inactive; Jurkat viability: inactive

How did CCOc1ccc(OCCSc2nnnn2-c2ccccc2)cc1 do in these assays?
Pyk2 oligo antag: -4.09; cytoskel mod: inactive; HUVEC prolif 384: inactive; Lung fibro prol: inactive; H69AR inhibit: inactive

How did O=C(Nc1cccnc1)c1ccccc1Oc1ccccc1 do in these assays?
Pyk2 oligo antag: inactive; cytoskel mod: inactive; HUVEC prolif 384: inactive; Lung fibro prol: inactive; H69AR inhibit: inactive; Jurkat viability: inactive

How did CCOc1ccc(NS(=O)(=O)c2ccc(NS(=O)(=O)c3ccccc3)cc2)cc1 do in these assays?
Pyk2 oligo antag: inactive; cytoskel mod: inactive; HUVEC prolif 384: inactive; Lung fibro prol: inactive; H69AR inhibit: inactive

How did CCN(CC)CCN(Cc1cc2cc3c(cc2[nH]c1=O)OCCO3)C(=O)NC1CCCCC1 do in these assays?
Pyk2 oligo antag: inactive; cytoskel mod: inactive; HUVEC prolif 384: inactive; Lung fibro prol: inactive; H69AR inhibit: 35; Jurkat viability: inactive

Results for c1ccc(-n2ncc3c(N4CCN(c5ccccn5)CC4)nc(N4CCOCC4)nc32)cc1 ?
HUVEC prolif 384: inactive; Lung fibro prol: inactive; H69AR inhibit: 28; Jurkat viability: inactive

Results for Cc1cccc(NC(=O)c2cc(NC(=O)c3ccco3)ccc2N2CCCCC2)c1 ?
Pyk2 oligo antag: inactive; cytoskel mod: inactive; HUVEC prolif 384: 26; Lung fibro prol: inactive; H69AR inhibit: inactive; Jurkat viability: inactive

How did O=C(NNC(=O)c1ccco1)c1cccc([N+](=O)[O-])c1 do in these assays?
Pyk2 oligo antag: inactive; cytoskel mod: inactive

How did c1ccc(CN2c3ccccc3-c3nc4ccccc4n3C2c2ccccn2)cc1 (centres undefined) do in these assays?
Pyk2 oligo antag: inactive; cytoskel mod: inactive; HUVEC prolif 384: inactive; Lung fibro prol: inactive; H69AR inhibit: 32
